Test results taken from ChEMBL document CHEMBL2062479, “Synthesis and biological evaluation of derivatives of 2-{2-fluoro-4-[(2-oxocyclopentyl)methyl]phenyl}propanoic acid: nonsteroidal anti-inflammatory drugs with low gastric ulcerogenic activity” (J Med Chem, 2012).
Active and inactive are the calls of the source. The calls are words filed in the database; no cut-off is given here.

Assays:
[1] = target: T1, Prostaglandin G/H synthase 1 (Homo sapiens, UniProt P23219); assay: Inhibition of human whole blood COX-1 assessed as inhibition of TXB2 production at 10 uM by EIA
How it was run: (§1)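 Human whole blood COX assay, with COX-1 and COX-2 read as prostaglandin biosynthesis. Relative inhibition (%) was taken at fixed test concentrations of 10 and 100 μM. Mean ± SEM, n = 3−6.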

[2] = target: T2, Prostaglandin G/H synthase 2 (Homo sapiens) (UniProt P35354); assay: Inhibition of LPS-stimulated human whole blood COX-2 assessed as inhibition of PGE2 production at 10 uM by EIA; how it was run: as §1
T2 sequence (whole entry): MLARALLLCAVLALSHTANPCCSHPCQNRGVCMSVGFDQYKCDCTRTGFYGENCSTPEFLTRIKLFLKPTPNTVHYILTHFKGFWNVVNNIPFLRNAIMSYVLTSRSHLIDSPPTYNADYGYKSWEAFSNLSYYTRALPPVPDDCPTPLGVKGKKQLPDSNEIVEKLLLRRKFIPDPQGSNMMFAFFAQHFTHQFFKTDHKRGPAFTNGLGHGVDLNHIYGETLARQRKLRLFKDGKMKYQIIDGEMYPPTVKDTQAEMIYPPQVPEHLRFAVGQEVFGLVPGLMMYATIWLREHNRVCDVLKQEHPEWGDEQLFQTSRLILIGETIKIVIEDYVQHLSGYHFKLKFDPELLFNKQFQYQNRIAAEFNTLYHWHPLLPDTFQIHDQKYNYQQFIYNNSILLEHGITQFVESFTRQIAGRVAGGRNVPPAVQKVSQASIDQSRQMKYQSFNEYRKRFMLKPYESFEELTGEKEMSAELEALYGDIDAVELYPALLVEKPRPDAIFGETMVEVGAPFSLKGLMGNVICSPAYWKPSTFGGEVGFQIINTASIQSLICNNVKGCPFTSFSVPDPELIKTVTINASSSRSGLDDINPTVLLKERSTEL

[3] = target: T2, Prostaglandin G/H synthase 2 (Homo sapiens); assay: Inhibition of LPS-stimulated human whole blood COX-2 assessed as inhibition of PGE2 production at 100 uM by EIA; how it was run: as §1
Rattus norvegicus [4] = assay: Antiinflammatory activity against Wistar rat assessed as inhibition of carrageenan induced edema volume at 37.3 uM/kg, po administered 1 hr prior carrageenan-challenge measured after 3 hrs post challenge; assay type: functional
How it was run: (§2)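 Oral dose of 37.3 μM/kg. Carrageenan (1%) was injected intradermally into the left hindpaw 1 h later. Edema was measured 3 h and 6 h after challenge, and relative inhibition of the edema volume increase was calculated. Mean ± SEM, n = 3−6.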

[5] = target: T1, Prostaglandin G/H synthase 1; assay: Inhibition of human whole blood COX-1 assessed as inhibition of TXB2 production at 100 uM by EIA; how it was run: as §1
Rattus norvegicus [6] = assay: Antiinflammatory activity against Wistar rat assessed as inhibition of carrageenan induced edema volume at 37.3 uM/kg, po administered 1 hr prior carrageenan-challenge measured after 6 hrs post challenge; assay type: functional; how it was run: as §2
Homo sapiens = species on record: Homo sapiens; assay: Selectivity index, ratio of IC50 for human COX1 to IC50 for human COX2
How it was run: (§3)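 Human whole blood COX-1 and COX-2 assay run over a range of test concentrations. IC50 was fitted to a four-parameter logistic dose−response curve, and the COX-1/COX-2 ratio was computed from the two IC50 values. Mean ± SEM, n = 3−6.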

[7] = target: T3, Prostaglandin G/H synthase 2 (Homo sapiens, UniProt P35354); assay: Inhibition of LPS-stimulated human whole blood COX-2 assessed as inhibition of PGE2 production by EIA; how it was run: as §3
T3 sequence (P35354 whole entry): T2 sequence (whole entry)

[8] = target: T1, Prostaglandin G/H synthase 1; assay: Inhibition of human whole blood COX-1 assessed as inhibition of TXB2 production by EIA; how it was run: as §3
Rattus norvegicus [9] = assay: Toxicity in rat assessed as gastric ulcerogenic activity at 0.37 to 7.45 mM/kg, po measured after 8 hrs; assay type: organism-based, Stomach; details: in vivo
How it was run: (§4)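 Rats were given oral doses of 0.37, 0.75, 1.12, 1.86, 3.73 or 7.45 mM/kg. Stomachs were removed 8 h later and scored for hemorrhagic damage. Mean ± SEM, n = 3−6.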

Rattus norvegicus [10] = assay: Toxicity in rat assessed as gastric ulcerogenic activity at 7.45 mM/kg, po measured after 8 hrs; assay type: organism-based, Stomach; details: in vivo, 7450 µM; how it was run: as §4
Rattus norvegicus [11] = assay: Antiinflammatory activity against Wistar rat assessed as inhibition of carrageenan induced edema volume at 3.73 to 37.3 uM/kg, po administered 1 hr prior carrageenan-challenge measured after 3 to 6 hrs post challenge; assay type: functional, organism-based
How it was run: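 Rats dosed orally at 3.73, 11.2 or 37.3 μM/kg. Carrageenan (1%) was injected intradermally into the left hindpaw 1 h after dosing. Footpad edema was measured 3 and 6 h after carrageenan, and relative inhibition of the edema volume increase was calculated. Mean ± SEM, n = 3−6.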

T1 sequence (P23219 whole entry): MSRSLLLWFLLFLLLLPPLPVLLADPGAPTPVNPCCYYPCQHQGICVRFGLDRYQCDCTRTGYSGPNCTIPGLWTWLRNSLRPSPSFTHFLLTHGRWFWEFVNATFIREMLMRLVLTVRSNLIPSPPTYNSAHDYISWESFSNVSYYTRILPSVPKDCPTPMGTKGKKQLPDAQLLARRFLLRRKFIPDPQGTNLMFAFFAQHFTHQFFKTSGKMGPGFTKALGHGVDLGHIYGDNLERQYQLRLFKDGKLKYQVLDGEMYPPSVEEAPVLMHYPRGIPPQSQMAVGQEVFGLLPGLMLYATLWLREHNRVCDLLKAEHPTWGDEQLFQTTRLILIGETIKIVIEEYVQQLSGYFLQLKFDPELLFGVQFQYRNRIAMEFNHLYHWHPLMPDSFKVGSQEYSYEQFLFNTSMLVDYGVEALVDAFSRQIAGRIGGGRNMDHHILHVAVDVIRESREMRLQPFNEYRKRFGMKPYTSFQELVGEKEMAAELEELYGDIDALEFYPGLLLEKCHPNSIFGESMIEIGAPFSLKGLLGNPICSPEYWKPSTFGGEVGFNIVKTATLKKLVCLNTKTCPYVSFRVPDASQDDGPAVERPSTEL

| SMILES | inhibition [1] [%] | inhibition [2] [%] | inhibition [3] [%] | inhibition [5] [%] | Ratio IC50 (Homo sapiens) | IC50 [7] [µM] | IC50 [8] [µM] | inhibition (INH) (Rattus norvegicus [4]) [%] | inhibition (INH) (Rattus norvegicus [6]) [%] | Activity (Rattus norvegicus [9]) | Activity (Rattus norvegicus [10]) | inhibition (Rattus norvegicus [11]) |
| --- | --- | --- | --- | --- | --- | --- | --- | --- | --- | --- | --- | --- |
| CC(C(=O)O)c1ccc(Cc2ccco2)cc1F (stereo not given) | 26.3 | 64.1 | 96.1 | 79.9 | 5.3 | 4.1 | 21.6 | 38.9 | 45.8 | Non-toxic | – | – |
| CC(C(=O)O)c1cc(F)c(CC2CCCC2=O)cc1F (stereo not given) | 0 | 15 | 84.8 | 81 | – | – | – | <0 | <0 | – | – | – |
| CC(C(=O)O)c1ccc(Cc2ccsc2)cc1F (stereo not given) | 53.9 | 60.2 | 99.5 | 87.4 | 1.2 | 8.3 | 9.5 | 40.2 | 33.4 | Toxic | – | – |
| CC(C(=O)O)c1ccc(CC2CCCC2=O)cc1 (stereo not given) [LOXOPROFEN] | 35 | 53.2 | 97.4 | 87.5 | 2.3 | – | – | 44 | 53.1 | Toxic | – | – |
| CC(C(=O)O)c1ccc(Cc2ccoc2)cc1F (stereo not given) | 30.9 | 58.7 | 90.9 | 57.5 | 7.6 | 4 | 30.1 | 32.7 | 45.2 | Non-toxic | – | – |
| CC(C(=O)O)c1ccc(Cc2cccs2)cc1F (stereo not given) | 27.4 | 45.8 | 89.2 | 76.5 | 1.5 | 13 | 19.9 | 12.5 | 28 | – | – | – |
| CC(C(=O)O)c1c(F)cc(CC2CCCC2=O)cc1Br (stereo not given) | 13.8 | 0 | 0 | 49.7 | – | – | – | <0 | <0 | – | – | – |
| CC(C(=O)O)c1c(F)cc(CC2CCCC2=O)cc1-c1ccc(O)cc1 (stereo not given) | 0 | 15.4 | 38 | 7.2 | – | – | – | <0 | <0 | – | – | – |
| CC(C(=O)O)c1ccc(CC2CCCC2=O)cc1F (stereo not given) | 32.7 | 44.2 | 81.8 | 85.7 | 1.7 | – | – | 41.8 | 54.1 | Non-toxic | – | Active |
| CCC(=O)C(C)Cc1ccc(C(C)C(=O)O)c(F)c1 (stereo not given) | 0 | 0 | 0 | 13.5 | – | – | – | <0 | <0 | – | – | – |
| CCC(Cc1ccc(C(C)C(=O)O)c(F)c1)C(C)=O (stereo not given) | 78 | 0 | 82.2 | 98.1 | – | – | – | 20.9 | 20.2 | – | – | – |
| CC(C(=O)O)c1ccc(OC2CCCC2=O)cc1F (stereo not given) | 80.6 | 27.6 | 82.5 | 82.3 | 0.1 | 24.1 | 1.5 | 30.3 | 25 | – | – | – |
| CC(C(=O)O)c1c(F)cc(CC2CCCC2=O)cc1F (stereo not given) | 11.3 | 0 | 70.9 | 79.3 | – | – | – | 21.6 | 17.7 | – | – | – |
| Cc1ccc(-c2cc(C(F)(F)F)nn2-c2ccc(S(N)(=O)=O)cc2)cc1 | – | – | – | – | 22.7 | – | – | – | – | – | – | – |

More lines, main results first:

| inhibition [1] [%] | inhibition [2] [%] | inhibition [3] [%] | inhibition [5] [%] | Ratio IC50 (Homo sapiens) | IC50 [7] [µM] | IC50 [8] [µM] | SMILES | inhibition (INH) (Rattus norvegicus [4]) [%] | inhibition (INH) (Rattus norvegicus [6]) [%] | Activity (Rattus norvegicus [9]) | Activity (Rattus norvegicus [10]) | inhibition (Rattus norvegicus [11]) |
| --- | --- | --- | --- | --- | --- | --- | --- | --- | --- | --- | --- | --- |
| 0 | 0 | 30 | 0 | – | – | – | CC(C(=O)O)c1ccc(NC2CCCCC2)cc1F (stereo not given) | <0 | 19.2 | – | – | – |
| 0 | 28.3 | 76.7 | 0 | – | – | – | CC(C(=O)O)c1ccc(N[C@H]2CCCC[C@@H]2O)cc1F (stereo not given in full) | <0 | <0 | – | – | – |
| 54.6 | 45.3 | 77.6 | 83.4 | 0.7 | 14 | 9 | CC(C(=O)O)c1ccc(N[C@H]2CCC[C@@H]2O)cc1F (stereo not given in full) | 20.6 | 5.7 | – | – | – |
| 65 | 39.7 | 96.4 | 81.4 | 0.1 | 26.3 | 3 | CC(C(=O)O)c1ccc(OC2CCCC2)cc1F (stereo not given) | 40.4 | 51.9 | Non-toxic | Non-toxic | – |
| 0 | 55.5 | 93.1 | 60.7 | – | – | – | CC(C(=O)O)c1ccc(SC2CCCC2=O)cc1F (stereo not given) | 38 | 27.2 | – | – | – |
| 34.7 | 40.7 | 91.9 | 92 | 0.7 | 21.3 | 15.6 | CC(C(=O)O)c1ccc(NC2CCCC2)cc1F (stereo not given) | 45.5 | 60.1 | Non-toxic | Non-toxic | Active |
| 10.4 | 25.4 | 80.2 | 78.2 | – | – | – | CC(C(=O)O)c1ccc(O[C@H]2CCC[C@@H]2O)cc1F (stereo not given in full) | <0 | 13.3 | – | – | – |
| 4.7 | 15.6 | 80.1 | 87.9 | – | – | – | CC(C(=O)O)c1ccc(SC2CCCC2)cc1F (stereo not given) | <0 | 9.5 | – | – | – |
| 0 | 0 | 64.4 | 47.6 | – | – | – | CC(C(=O)O)c1ccc(S[C@H]2CCC[C@@H]2O)cc1F (stereo not given in full) | <0 | <0 | – | – | – |
